Laboratory results from ChEMBL document CHEMBL1938387 (J Med Chem, 2011).
pIC50: −log10 of the molar value. Active and inactive are the calls of the source. The rule behind the calls is not given here.

What was measured:
[1] = Growth inhibition of human KB-S15 cells after 72 hrs by methylene blue assay; format: functional, cell-based; conditions: KB-S15, 72 h
Method in brief: (§1)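 Resistant KB sublines were maintained in extra drug: KB-Vin10 in 10 nM vincristine, KB-S15 in 50 nM paclitaxel, KB-7D in 7 μM VP16. Cells were kept drug-free for 3 days before harvest. Seeded at 8000−20000 cells/mL/well and exposed 72 h. Read by methylene blue, A595 after N-lauroylsarcosine extraction. Means and standard errors of ≥3 experiments in duplicate.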

[2] = Growth inhibition of human KB-VIN10 cells after 72 hrs by methylene blue assay; format: functional, cell-based; conditions: KB-VIN10, 72 h; method in brief: as §1
[3] = Growth inhibition of human KB-7d cells after 72 hrs by methylene blue assay; format: functional, cell-based; conditions: KB7D; method in brief: as §1
KB = experiment: Growth inhibition of human KB cells after 72 hrs by methylene blue assay; format: functional, cell-based
Method in brief: (§2)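 HT29, KB and MKN45 cells grown in DMEM, MEM or RPMI 1640 with 10% FBS at 37 °C in 5% CO2. Seeded at 8000−20000 cells/mL/well and allowed to adhere overnight. Exposed to various drug concentrations for 72 h, then methylene blue stain extracted with 1% N-lauroylsarcosine and A595 read. IC50 taken relative to untreated cells; means and standard errors, ≥3 independent experiments in duplicate.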

HT-29 = experiment: Growth inhibition of human HT-29 cells after 72 hrs by methylene blue assay; format: functional, cell-based; conditions: HT-29, 72 h; method in brief: as §2
MKN-45 = experiment: Growth inhibition of human MKN45 cells after 72 hrs by methylene blue assay; format: functional, cell-based; conditions: MKN-45, 72 h; method in brief: as §2
HUVEC [4] = experiment: Antiangiogenic activity in HUVEC assessed as inhibition of capillary tube formation after 4 hrs by Matrigel matrix assay; format: functional, cell-based; conditions: Homo sapiens
Method in brief: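 HUVECs seeded at 2 × 10^4 cells/well on Matrigel in M199 with 20% FBS and 20 ng/mL VEGF. Capillaries formed over 4 h before test compound or DMSO vehicle was added. Imaged at addition and 4 h later. Capillary tube networks counted manually under a microscope at 100×, expressed relative to vehicle control. Mean ± SD of three separate experiments.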

[5] = (§3) Inhibition of bovine brain tubulin polymerization measured every 30 sec for 30 mins by turbidimetric assay; design: species or system Bos taurus
Bos taurus [6] = organism: Bos taurus; experiment: as §3
Bos taurus [7] = organism: Bos taurus; experiment: Displacement of [3H]cholchicine from bovine brain tubulin at 5 uM after 2 hrs by scintillation counting
Bos taurus [8] = organism: Bos taurus; experiment: Inhibition of bovine brain tubulin polymerization at 5 uM measured every 30 sec for 30 mins by turbidimetric assay
HUVEC [9] = experiment: Cytotoxicity against HUVEC assessed as reduction in cell viability at 15 to 120 uM; format: cell-based; conditions: human
Bos taurus [10] = organism: Bos taurus; experiment: Displacement of [3H]cholchicine from bovine brain tubulin at 1 uM after 2 hrs by scintillation counting
Bos taurus [11] = organism: Bos taurus; experiment: Displacement of [3H]cholchicine from bovine brain tubulin after 2 hrs by scintillation counting
Method in brief: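 Scintillation proximity assay: 0.08 μM [3H]colchicine plus test compound and 0.5 μg biotin-labeled tubulin in 80 mM PIPES pH 6.8, 1 mM EGTA, 10% glycerol, 1 mM MgCl2, 1 mM GTP, 2 h at 37 °C. Streptavidin SPA beads (80 μg) then added and counts read directly by scintillation counter.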

## CC(=O)O[C@H]1C(=O)[C@@]2(C)[C@H]([C@H](OC(=O)c3ccccc3)[C@]3(O)C[C@H](OC(=O)[C@H](O)[C@@H](NC(=O)c4ccccc4)c4ccccc4)C(C)=C1C3(C)C)[C@]1(OC(C)=O)CO[C@@H]1C[C@@H]2O [PACLITAXEL]
[1]
  pIC50: 6.56
[2]
  pIC50: 4.78
[3]
  pIC50: 8.10

## COc1cc(Sc2ccc3c(N)c(OC)ccc3n2)cc(OC)c1OC
KB
  pIC50: 7.23
HT-29
  pIC50: 7.40
MKN-45
  pIC50: 7.55

## COc1cc(C(=O)c2ccc3c(O)c(OC)ccc3n2)cc(OC)c1OC
HUVEC [4]
  Activity: Dose-dependent effect
[5]
  pIC50: 5.82
Bos taurus [6]
  inhibition: Dose-dependent effect
Bos taurus [7]
  inhibition: 97%
Bos taurus [8]
  inhibition: Active
KB
  pIC50: 8.55
[1]
  pIC50: 8.28
HT-29
  pIC50: 8.51
MKN-45
  pIC50: 8.35
HUVEC [9]
  Activity: Non-toxic
Bos taurus [10]
  inhibition: 91%
[2]
  pIC50: 8.24
[3]
  pIC50: 8.04

## COc1cc(S(=O)(=O)c2ccc3c(N)c(OC)ccc3n2)cc(OC)c1OC
[5]
  pIC50: 5.70
Bos taurus [6]
  inhibition: Dose-dependent effect
Bos taurus [7]
  inhibition: 85%
Bos taurus [8]
  inhibition: Active
KB
  pIC50: 7.74
[1]
  pIC50: 8.60
Bos taurus [11]
  inhibition: Dose-dependent effect
HT-29
  pIC50: 7.80
MKN-45
  pIC50: 8.40
Bos taurus [10]
  inhibition: 65%
[2]
  pIC50: 8.55
[3]
  pIC50: 8.62

## COc1cc2c(c(OC)c1OC)-c1ccc(OC)c(=O)cc1[C@@H](NC(C)=O)CC2 [COLCHICINE]
HT-29
  pIC50: 7.79
MKN-45
  pIC50: 7.72

## COc1cc(C(=O)c2ccc3c(Br)c(OC)ccc3n2)cc(OC)c1OC
KB
  pIC50: 6.97
HT-29
  pIC50: 6.71
MKN-45
  pIC50: 6.78

## CC[C@]1(O)C[C@H]2CN(CCc3c([nH]c4ccccc34)[C@@](C(=O)OC)(c3cc4c(cc3OC)N(C=O)[C@H]3[C@@](O)(C(=O)OC)[C@H](OC(C)=O)[C@]5(CC)C=CCN6CC[C@]43[C@@H]65)C2)C1 [VINCRISTINE]
[1]
  pIC50: 7.75
[2]
  pIC50: 7.05
[3]
  pIC50: 8.92

## COc1cc(Oc2ccc3c(N)c(OC)ccc3n2)cc(OC)c1OC
[5]
  pIC50: 5.24
Bos taurus [7]
  inhibition: 60%
KB
  pIC50: 7.51
[1]
  pIC50: 7.37
HT-29
  pIC50: 6.86
MKN-45
  pIC50: 7.21
Bos taurus [10]
  inhibition: 44%
[2]
  pIC50: 7.10
[3]
  pIC50: 7.12

## COc1cc([C@@H]2c3cc4c(cc3[C@@H](O[C@@H]3O[C@@H]5CO[C@@H](C)O[C@H]5[C@H](O)[C@H]3O)[C@H]3COC(=O)[C@H]23)OCO4)cc(OC)c1O [ETOPOSIDE]
[1]
  pIC50: 5.46
[2]
  pIC50: 4.64
[3]
  pIC50: 4.27

## COc1cc(C(=O)c2ccc3c(I)c(OC)ccc3n2)cc(OC)c1OC
KB
  pIC50: 6.35
HT-29
  pIC50: 5.96
MKN-45
  pIC50: 6.09

## COc1cc(-c2ccc3c(N)c(OC)ccc3n2)cc(OC)c1OC
KB
  pIC50: < 5.30
HT-29
  pIC50: < 5.30
MKN-45
  pIC50: < 5.30

## COc1cc(Nc2ccc3c(N)c(OC)ccc3n2)cc(OC)c1OC
KB
  pIC50: < 5.30
HT-29
  pIC50: < 5.30
MKN-45
  pIC50: < 5.30

## COc1cc(C(=O)c2ccc3c(Cl)c(OC)ccc3n2)cc(OC)c1OC
KB
  pIC50: 7.35
HT-29
  pIC50: 7.29
MKN-45
  pIC50: 7.22
